The text below walks through data of ChEMBL document CHEMBL4184294, “A small group of sulfated benzofurans induces steady-state submaximal inhibition of thrombin” (Bioorg Med Chem Lett, 2018).

For data set [1], the system named is CCOC(=O)c1c(C)oc2cc(OCCc3ccccc3)c(OCc3oc4cc(OC)c(OS(=O)(=O)O)cc4c3C(=O)OCC)cc12. Briefly: Non competitive inhibition of human thrombin assessed as substrate Vmax at 1 uM using varying levels of spectrozyme TH as substrate measured after 10 mins by Michaelis-Menten plot analysis (reference value: 51.0 +/- 2.8 mAU/min).
Data set [2] shares this test system. Briefly: Non competitive inhibition of human thrombin assessed as substrate Vmax at 10 uM using varying levels of spectrozyme TH as substrate measured after 10 mins by Michaelis-Menten plot analysis (reference value: 51.0 +/- 2.8 mAU/min).
Data set [3] has the same test system. Briefly: Non competitive inhibition of human thrombin assessed as substrate Vmax at 40 uM using varying levels of spectrozyme TH as substrate measured after 10 mins by Michaelis-Menten plot analysis (reference value: 51.0 +/- 2.8 mAU/min).
Data set [4] shares this test system. Briefly: Non competitive inhibition of human thrombin assessed as substrate Km at 1 uM using varying levels of spectrozyme TH as substrate measured after 10 mins by Michaelis-Menten plot analysis (reference value: 9.3 +/- 2.8 uM).
Data set [5] has the same test system. Briefly: Non competitive inhibition of human thrombin assessed as substrate Km at 2 uM using varying levels of spectrozyme TH as substrate measured after 10 mins by Michaelis-Menten plot analysis (reference value: 9.3 +/- 2.8 uM).
The test system is the same in data set [6]. Briefly: Non competitive inhibition of human thrombin assessed as substrate Km at 10 uM using varying levels of spectrozyme TH as substrate measured after 10 mins by Michaelis-Menten plot analysis (reference value: 9.3 +/- 2.8 uM).
The test system is the same in data set [7]. As to the kind of experiment: Non competitive inhibition of human thrombin assessed as substrate Km at 40 uM using varying levels of spectrozyme TH as substrate measured after 10 mins by Michaelis-Menten plot analysis (reference value: 9.3 +/- 2.8 uM).
For data set [8], the system named is CCOC(=O)c1c(C)oc2cc(OCc3ccccc3)c(OCc3oc4cc(OCC5CCCCC5)c(OS(=O)(=O)O)cc4c3C(=O)OCC)cc12. As to the kind of experiment: Mixed-type inhibition of human thrombin assessed as substrate Vmax at 1 uM using varying levels of spectrozyme TH as substrate measured after 10 mins by Michaelis-Menten plot analysis (reference value: 48.2 +/- 2.8 mAU/min).
The test system is the same in data set [9]. As to the kind of experiment: Mixed-type inhibition of human thrombin assessed as substrate Vmax at 2 uM using varying levels of spectrozyme TH as substrate measured after 10 mins by Michaelis-Menten plot analysis (reference value: 48.2 +/- 2.8 mAU/min).
The test system is the same in data set [10]. Briefly: Mixed-type inhibition of human thrombin assessed as substrate Vmax at 10 uM using varying levels of spectrozyme TH as substrate measured after 10 mins by Michaelis-Menten plot analysis (reference value: 48.2 +/- 2.8 mAU/min).
The test system is the same in data set [11]. Briefly: Mixed-type inhibition of human thrombin assessed as substrate Vmax at 40 uM using varying levels of spectrozyme TH as substrate measured after 10 mins by Michaelis-Menten plot analysis (reference value: 48.2 +/- 2.8 mAU/min).
Data set [12] shares this test system. Briefly: Mixed-type inhibition of human thrombin assessed as substrate Km at 1 uM using varying levels of spectrozyme TH as substrate measured after 10 mins by Michaelis-Menten plot analysis (reference value: 8.6 +/- 2.8 uM).
Data set [13] shares this test system. Briefly: Mixed-type inhibition of human thrombin assessed as substrate Km at 2 uM using varying levels of spectrozyme TH as substrate measured after 10 mins by Michaelis-Menten plot analysis (reference value: 8.6 +/- 2.8 uM).
For data set [14] the test system is unchanged. As to the kind of experiment: Mixed-type inhibition of human thrombin assessed as substrate Km at 10 uM using varying levels of spectrozyme TH as substrate measured after 10 mins by Michaelis-Menten plot analysis (reference value: 8.6 +/- 2.8 uM).
Data set [15] shares this test system. As to the kind of experiment: Mixed-type inhibition of human thrombin assessed as substrate Km at 40 uM using varying levels of spectrozyme TH as substrate measured after 10 mins by Michaelis-Menten plot analysis (reference value: 8.6 +/- 2.8 uM).
Data set [16] concerns the target T1, Prothrombin (Homo sapiens, UniProt P00734). As to the kind of experiment: Partial allosteric inhibition of human thrombin using […] as substrate measured after 1 min by fibrometric method.
The target of data set [17] is T1, Prothrombin. As to the kind of experiment: Partial allosteric inhibition of human thrombin at 500 uM using spectrozyme TH as substrate pretreated for 10 mins followed by substrate addition by spectrophotometric method relative to control.
Data set [18] concerns the target T1, Prothrombin. As to the kind of experiment: Partial allosteric inhibition of human thrombin using spectrozyme TH as substrate pretreated for 10 mins followed by substrate addition by spectrophotometric method. Put shortly: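 Chromogenic substrate hydrolysis by thrombin read spectrophotometrically in 20 mM Tris-HCl pH 7.4 with […], 100 mM NaCl and 0.1% PEG 8000 at 25 °C. Sigmoidal fits gave IC50 and efficacy (ΔY). Errors ±1 S.E.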

Bounds are passed on as bounds.

As to “Prothrombin (Homo sapiens) (from UniProt P00734)”, the Vmax in data set [1] was found to be 44.1 mAU/min; in data set [2], 30.9 mAU/min; in data set [3], 23.7 mAU/min; in data set [8], 43.8 mAU/min; in data set [9], 38.7 mAU/min; in [10], 32.5 mAU/min. Besides, the Vmax in data set [11] stood at 26.5 mAU/min. Also, the Michaelis-Menten constant (Km) in [4] is 8.3 µM; in data set [5], 9.2 µM; in data set [6], 7.4 µM; in [7], 6.8 µM; in [12], 8.8 µM; in data set [13], 10.7 µM. For the same molecule, the Km in [14] was 29.7 µM; in data set [15] it was 61 µM.
H-PEHPAETEYDSLYPEDDL-OH showed a concentration for half-maximal inhibition (IC50) in data set [16] of 130 µM.
`COc1cc2oc(C)c(C(=O)OCCOS(=O)(=O)O)c2cc1OS(=O)(=O)O`: the inhibition in [17] was greater than 50%. In addition, the IC50 in data set [18] is greater than 500 µM.
The like results for `CCOC(=O)c1c(C)oc2cc(OCc3cccc(OS(=O)(=O)O)c3)c(OS(=O)(=O)O)cc12` were, in that order, greater than 50% and greater than 500 µM.
The matching figures for `COC(=O)c1c(C)oc2cc(OCc3cccc(OS(=O)(=O)O)c3)c(OCc3cccc(S(=O)(=O)O)c3)cc12`: greater than 50% and greater than 500 µM.
The like results for `Cc1oc2cc(OCc3ccccc3)c(OS(=O)(=O)O)cc2c1C(=O)O` were, in that order, greater than 50% and greater than 500 µM.

One may read the Km as the substrate concentration at which the rate is half of its maximum. A word on the IC50: it is the concentration needed to halve the response being measured. By inhibition is commonly meant the drop in the measured response relative to a control, in per cent.
